One test deals with NCI-H23. Nature of the test: Cytotoxicity against human NCI-H23 cells assessed as growth inhibition after 72 hrs by SRB assay. Format: functional. The note with it: NCI-H23, 72 h.
Test [1] addresses T1, Nuclear factor NF-kappa-B complex (Homo sapiens) (UniProt Q00653+P19838+Q04206). As to the kind of experiment: Inhibition of transcriptional activity of NF-kappaB (unknown origin) transfected in LPS-stimulated mouse RAW264.7 cells at 100 uM after 16 hrs by secretory alkaline phosphatase reporter gene assay relative to control. Format: cell-based. In short, it runs like this:
(§1)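 LPS-stimulated RAW 264.7 macrophages carrying NF-κB-driven SEAP reporter; cell-free media heated 65℃ 5 min, then reacted with 500 µM 4-methylumbelliferyl phosphate, 2 M diethanolamine, 1 mM MgCl₂ in the dark at room temperature for 1 h. Fluorescence read at excitation 360 nm / emission 449 nm (RFU). Percent inhibition tested at 100 μM; IC₅₀ as mean of three experiments.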

Test [2] concerns the target Nuclear factor NF-kappa-B complex (Homo sapiens, UniProt P19838+Q00653+Q04206). Nature of the test: Inhibition of transcriptional activity of NF-kappaB (unknown origin) transfected in LPS-stimulated mouse RAW264.7 cells after 16 hrs by secretory alkaline phosphatase reporter gene assay. Format: cell-based. The essentials:
as §1

Test [3] deals with T1, Nuclear factor NF-kappa-B complex (Homo sapiens). Nature of the test: Potency index, ratio of PDTC IC50 to compound IC50 for inhibition of transcriptional activity of NF-kappaB (unknown origin) transfected in LPS-stimulated mouse RAW264.7 cells.

Bounds are passed on as bounds.

T1 sequence (P19838 whole entry, looked up): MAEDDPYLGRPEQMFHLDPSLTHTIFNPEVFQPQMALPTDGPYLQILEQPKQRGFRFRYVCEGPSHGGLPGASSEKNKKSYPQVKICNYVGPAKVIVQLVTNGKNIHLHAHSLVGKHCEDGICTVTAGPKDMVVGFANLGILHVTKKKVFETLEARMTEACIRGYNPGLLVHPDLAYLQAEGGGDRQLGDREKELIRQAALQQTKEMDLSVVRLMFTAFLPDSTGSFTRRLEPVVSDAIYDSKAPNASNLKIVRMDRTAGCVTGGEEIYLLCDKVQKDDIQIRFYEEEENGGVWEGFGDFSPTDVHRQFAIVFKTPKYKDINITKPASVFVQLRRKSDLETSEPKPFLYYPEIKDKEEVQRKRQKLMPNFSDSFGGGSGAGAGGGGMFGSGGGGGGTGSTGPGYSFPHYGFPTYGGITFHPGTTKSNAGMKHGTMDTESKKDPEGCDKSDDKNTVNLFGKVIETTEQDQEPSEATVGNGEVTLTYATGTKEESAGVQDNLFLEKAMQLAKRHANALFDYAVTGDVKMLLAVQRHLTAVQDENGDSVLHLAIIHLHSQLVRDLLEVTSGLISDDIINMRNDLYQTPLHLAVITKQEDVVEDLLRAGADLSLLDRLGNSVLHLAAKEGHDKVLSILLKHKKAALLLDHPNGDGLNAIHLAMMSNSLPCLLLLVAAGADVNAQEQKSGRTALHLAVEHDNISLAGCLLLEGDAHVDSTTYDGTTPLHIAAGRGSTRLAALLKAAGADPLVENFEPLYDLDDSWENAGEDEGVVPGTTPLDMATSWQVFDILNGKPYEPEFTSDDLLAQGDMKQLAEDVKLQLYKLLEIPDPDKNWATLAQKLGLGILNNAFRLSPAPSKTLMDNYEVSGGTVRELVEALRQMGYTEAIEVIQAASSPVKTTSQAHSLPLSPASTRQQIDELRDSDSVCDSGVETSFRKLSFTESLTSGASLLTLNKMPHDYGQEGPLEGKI
T1 sequence (Q00653 whole entry, looked up): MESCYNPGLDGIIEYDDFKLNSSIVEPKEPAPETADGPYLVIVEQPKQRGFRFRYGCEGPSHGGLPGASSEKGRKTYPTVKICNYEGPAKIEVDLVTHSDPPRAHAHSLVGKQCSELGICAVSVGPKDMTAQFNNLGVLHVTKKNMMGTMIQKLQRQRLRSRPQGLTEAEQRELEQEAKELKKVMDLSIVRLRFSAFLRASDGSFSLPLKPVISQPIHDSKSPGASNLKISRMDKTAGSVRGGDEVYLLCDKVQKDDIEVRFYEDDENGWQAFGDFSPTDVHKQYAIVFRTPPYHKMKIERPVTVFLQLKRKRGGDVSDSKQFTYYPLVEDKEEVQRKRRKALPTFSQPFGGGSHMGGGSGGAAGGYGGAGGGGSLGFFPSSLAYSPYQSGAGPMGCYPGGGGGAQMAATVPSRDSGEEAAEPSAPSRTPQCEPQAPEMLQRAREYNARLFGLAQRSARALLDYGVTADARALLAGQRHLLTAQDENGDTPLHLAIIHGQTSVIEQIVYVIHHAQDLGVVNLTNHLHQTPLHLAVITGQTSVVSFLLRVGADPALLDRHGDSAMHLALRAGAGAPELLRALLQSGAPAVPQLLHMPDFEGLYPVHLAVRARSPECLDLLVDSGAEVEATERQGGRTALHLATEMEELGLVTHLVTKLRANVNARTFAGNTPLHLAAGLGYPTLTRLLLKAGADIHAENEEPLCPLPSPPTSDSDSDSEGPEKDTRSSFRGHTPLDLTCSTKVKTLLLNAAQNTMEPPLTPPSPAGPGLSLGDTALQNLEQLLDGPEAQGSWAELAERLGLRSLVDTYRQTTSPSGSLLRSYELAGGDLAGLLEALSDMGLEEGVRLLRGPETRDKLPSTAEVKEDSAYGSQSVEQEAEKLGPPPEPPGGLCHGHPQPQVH
T1 sequence (Q04206 whole entry, looked up): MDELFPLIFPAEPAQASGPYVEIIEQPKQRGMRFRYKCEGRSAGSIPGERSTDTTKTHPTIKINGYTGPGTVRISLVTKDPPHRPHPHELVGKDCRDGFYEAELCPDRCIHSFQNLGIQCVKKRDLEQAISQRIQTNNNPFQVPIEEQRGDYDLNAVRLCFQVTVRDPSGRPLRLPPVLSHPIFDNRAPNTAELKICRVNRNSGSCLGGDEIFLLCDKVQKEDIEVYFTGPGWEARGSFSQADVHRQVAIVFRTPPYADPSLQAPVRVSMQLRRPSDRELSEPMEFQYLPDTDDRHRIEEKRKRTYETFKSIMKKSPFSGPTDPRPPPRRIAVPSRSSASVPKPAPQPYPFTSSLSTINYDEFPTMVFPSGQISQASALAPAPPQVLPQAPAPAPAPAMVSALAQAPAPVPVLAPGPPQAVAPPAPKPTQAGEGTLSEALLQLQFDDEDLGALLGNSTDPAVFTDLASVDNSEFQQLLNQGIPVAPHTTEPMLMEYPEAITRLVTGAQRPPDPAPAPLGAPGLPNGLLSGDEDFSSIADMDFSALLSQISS
Chain of Nuclear factor NF-kappa-B complex (P19838 1-433 limits assumed): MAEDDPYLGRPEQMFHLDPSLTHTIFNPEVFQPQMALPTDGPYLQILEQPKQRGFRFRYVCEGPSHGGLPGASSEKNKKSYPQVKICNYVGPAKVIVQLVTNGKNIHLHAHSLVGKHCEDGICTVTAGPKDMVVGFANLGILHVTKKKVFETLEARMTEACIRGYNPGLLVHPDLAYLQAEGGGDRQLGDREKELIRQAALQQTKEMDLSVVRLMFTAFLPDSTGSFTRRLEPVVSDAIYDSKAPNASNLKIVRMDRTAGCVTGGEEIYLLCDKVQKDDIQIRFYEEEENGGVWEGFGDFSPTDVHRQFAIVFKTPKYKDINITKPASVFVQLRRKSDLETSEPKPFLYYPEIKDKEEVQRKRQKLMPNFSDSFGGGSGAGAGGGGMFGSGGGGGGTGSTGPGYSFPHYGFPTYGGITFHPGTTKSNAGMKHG
Chain of Nuclear factor NF-kappa-B complex (Q00653 1-454 limits assumed): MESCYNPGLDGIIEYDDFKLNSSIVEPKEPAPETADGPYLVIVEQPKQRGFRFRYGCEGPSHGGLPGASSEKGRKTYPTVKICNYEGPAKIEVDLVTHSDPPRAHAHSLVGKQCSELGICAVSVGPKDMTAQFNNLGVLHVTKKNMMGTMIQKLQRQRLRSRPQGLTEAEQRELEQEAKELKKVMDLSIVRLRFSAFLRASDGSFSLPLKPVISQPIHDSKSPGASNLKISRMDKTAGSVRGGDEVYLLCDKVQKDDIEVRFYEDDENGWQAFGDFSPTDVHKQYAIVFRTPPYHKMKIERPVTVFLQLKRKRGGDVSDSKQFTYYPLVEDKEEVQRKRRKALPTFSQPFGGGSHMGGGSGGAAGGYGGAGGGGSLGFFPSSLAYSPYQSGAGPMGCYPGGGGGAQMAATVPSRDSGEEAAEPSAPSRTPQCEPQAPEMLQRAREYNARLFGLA
Chain of Nuclear factor NF-kappa-B complex (Q04206 whole entry): as the sequence (Q04206 whole entry, looked up) above

Consider `FC(F)(F)c1ccc(NCC2CCc3ccc4ccccc4c3O2)cc1` (stereo unspecified), for which the GI50 in the test on NCI-H23 was over 30 µM. In test [1], this molecule gave an inhibition of 42%.

In the case of `c1ccc(NCC2CCc3ccc4ccccc4c3O2)cc1` (stereo unspecified), in the test with NCI-H23, the GI50 is 25.8 µM. The same molecule came in with an inhibition in test [1] of 49%.

For `c1ccc(CNCC2CCc3ccc4ccccc4c3O2)cc1` (stereo unspecified), in the test with NCI-H23, the GI50 came out at 10.4 µM. The molecule also returned an inhibition in test [1] of over 100%. Moreover, in test [2], the half-inhibitory concentration (IC50) worked out at 14.6 µM.

As to `O=C(Nc1ccc(Cl)cc1)C1CCc2ccc3ccccc3c2O1` (stereo unspecified), in the test with NCI-H23, the GI50 came out at 2.79 µM. In test [1], the inhibition is over 100%. Further, in test [2], the IC50 was found to be 5.8 µM.

Take `O=C(Nc1cccc(Cl)c1)C1CCc2ccc3ccccc3c2O1` (stereo unspecified): in the test with NCI-H23, the concentration for 50% growth inhibition (GI50) is over 30 µM. The molecule also returned an inhibition in test [1] of 87%. The molecule further yielded an IC50 in test [2] of 27.9 µM.

Consider `O=C(Nc1ccccc1O)C1CCc2ccc3ccccc3c2O1` (stereo unspecified), for which the concentration for 50% growth inhibition (GI50) with NCI-H23 is over 30 µM. The same molecule yielded an inhibition in test [1] of 91%. Also, it took 12.3 µM to reach half-maximal inhibition in test [2] (IC50).

Consider `FC(F)(F)c1cc(NCC2CCc3ccc4ccccc4c3O2)cc(C(F)(F)F)c1` (stereo unspecified), for which the GI50 in the test with NCI-H23 turned out to be 14.6 µM. This molecule gave an inhibition in test [1] of 96%. Also, half-maximal inhibition in test [2] (IC50) required 56.3 µM.

Consider `Clc1ccc(NCC2CCc3ccc4ccccc4c3O2)cc1` (stereo unspecified), for which the GI50 with NCI-H23 turned out to be 29.8 µM. Further, the inhibition in test [1] was 94%. Further, in test [2], the concentration for half-maximal inhibition (IC50) is 26.5 µM.

Take `O=C(NCC1CCc2ccc3ccccc3c2O1)c1ccccc1` (stereo unspecified): the GI50 in the test on NCI-H23 turned out to be 11.4 µM. The molecule also showed an inhibition in test [1] of over 100%. In test [2], this molecule yielded an IC50 of 48.6 µM.

Take `O=C(Nc1ccc(Cl)c(Cl)c1)C1CCc2ccc3ccccc3c2O1` (stereo unspecified): the GI50 with NCI-H23 turned out to be 23.5 µM. Besides, the inhibition in test [1] came out at 40%.

For the molecule `CC(C)CC(=O)NCC1CCc2ccc3ccccc3c2O1` (stereo unspecified), the GI50 in the test with NCI-H23 was over 30 µM. The same molecule had an inhibition in test [1] of 77%. The same molecule showed a half-maximal inhibitory concentration (IC50) in test [2] of 56.3 µM.

As to `O=C(Nc1ccccc1)C1CCc2ccc3ccccc3c2O1` (stereo unspecified), in the test with NCI-H23, the concentration for 50% growth inhibition (GI50) was over 30 µM. In test [1], this molecule returned an inhibition of 62%. For the same molecule, the 50% inhibitory concentration (IC50) in test [2] was 43.5 µM.

Regarding `CC(C)C(=O)NCC1CCc2ccc3ccccc3c2O1` (stereo unspecified), in the test on NCI-H23, the GI50 was over 30 µM. In test [1], this molecule came in with an inhibition of 31%.

As for `CC(C)CCNCC1CCc2ccc3ccccc3c2O1` (stereo unspecified), the GI50 in the test on NCI-H23 stood at 11.3 µM. In test [1], this molecule displayed an inhibition of over 100%. Besides, half-maximal inhibition in test [2] (IC50) was put at 25.9 µM.

As to `O=C(Nc1ccc(O)cc1)C1CCc2ccc3ccccc3c2O1` (stereo unspecified), the GI50 with NCI-H23 was 11.3 µM. In addition, the inhibition in test [1] was over 100%. The IC50 in test [2] is 5 µM.

As to `COc1cc2c(cc1O)CCC(C(=O)Nc1ccccc1)O2` (stereo unspecified), the IC50 in test [2] is 40.1 µM.

For the molecule `O=C(Nc1ccc(C(F)(F)F)cc1)C1CCc2ccc3ccccc3c2O1` (stereo unspecified), the GI50 in the test with NCI-H23 was 3.48 µM. This molecule displayed an inhibition in test [1] of over 100%. In test [2], inhibition was half-maximal at 12.9 µM (IC50).

As to `O=C(Nc1cc(C(F)(F)F)cc(C(F)(F)F)c1)C1CCc2ccc3ccccc3c2O1` (stereo unspecified), in the test on NCI-H23, the GI50 came to 11.2 µM. The molecule also returned an inhibition in test [1] of 66%. This molecule came in with an IC50 in test [2] of 63.8 µM.

Take `Clc1cccc(NCC2CCc3ccc4ccccc4c3O2)c1` (stereo unspecified): the 50% growth inhibitory concentration (GI50) with NCI-H23 was 17.2 µM. Also, the inhibition in test [1] was determined as 36%.

As for `CC(=O)NCC1CCc2ccc3ccccc3c2O1` (stereo unspecified), the GI50 in the test with NCI-H23 was over 30 µM. For the same molecule, the inhibition in test [1] stood at 35%.

In turn, `S=C(S)N1CCCC1` [PYRROLIDINE DITHIOCARBAMATE] showed an IC50 in test [2] of 37.2 µM.

Regarding `O=C(Nc1cc(Cl)cc(Cl)c1)C1CCc2ccc3ccccc3c2O1` (stereo unspecified), the GI50 with NCI-H23 was over 30 µM. Besides, in test [1], the inhibition stood at 52%. Moreover, half-maximal inhibition in test [2] (IC50) was put at 96.7 µM.

As to `CCNCC1CCc2ccc3ccccc3c2O1` (stereo unspecified), the GI50 in the test on NCI-H23 is over 30 µM. In test [1], this molecule yielded an inhibition of 39%.

On to `COc1ccc(NCC2CCc3ccc4ccccc4c3O2)cc1` (stereo unspecified), for which the GI50 in the test on NCI-H23 was 12.8 µM. In test [1], the inhibition stood at 88%. The molecule further yielded an IC50 in test [2] of 44.5 µM.

Consider `COc1ccc(NC(=O)C2CCc3ccc4ccccc4c3O2)cc1` (stereo unspecified), for which the GI50 with NCI-H23 is 3.98 µM. Moreover, in test [1], the inhibition was over 100%. The same molecule came in with a concentration for half-maximal inhibition (IC50) in test [2] of 12.9 µM.

For the molecule `O=C(Nc1ccccc1C(F)(F)F)C1CCc2ccc3ccccc3c2O1` (stereo unspecified), in the test with NCI-H23, the GI50 was 0.521 µM. In test [1], this molecule showed an inhibition of over 100%. In test [2], this molecule returned an IC50 of 2.4 µM. Besides, the Ratio IC50 in test [3] is 15.

In the case of `CC(C)CNCC1CCc2ccc3ccccc3c2O1` (stereo unspecified), in the test with NCI-H23, the concentration for 50% growth inhibition (GI50) is 11.7 µM. The same molecule yielded an inhibition in test [1] of over 100%. In addition, the IC50 in test [2] worked out at 27.1 µM.
